Assay results as given in ChEMBL document CHEMBL1144391, “New pyrazolo[1',5':1,6]pyrimido[4,5-d]pyridazin-4(3H)-ones as potent and selective PDE5 inhibitors” (Bioorg Med Chem Lett, 2005).

What was measured:
[1] = target: T1, Phosphodiesterase 6 (Bos taurus) (UniProt P23439+P16586+P11541+P22571+P04972+Q95142); experiment: Percentage inhibition of bovine Phosphodiesterase 6 at 2 uM (n=2-3); type: protein assay
Outline: (§1)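 Enzyme purified from bovine retinas; cyclic nucleotide phosphodiesterase activity measured by a two-step procedure. Values are either IC50 or percent inhibition at the single test concentration stated.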

[2] = target: T2, cGMP-specific 3',5'-cyclic phosphodiesterase (Homo sapiens, UniProt O76074); experiment: Inhibition of human Phosphodiesterase 5 (n=2-3)
[3] = Half-life was observed; type: ADME
Phosphodiesterase 6 = experiment: Inhibition of bovine Phosphodiesterase 6 (n=2-3); type: protein assay, Bos taurus
[4] = target: T2, cGMP-specific 3',5'-cyclic phosphodiesterase; experiment: Percentage inhibition of human Phosphodiesterase 5 at 2 uM (n=2-3)
Outline: (§2)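 Phosphodiesterase 5 purified from human platelets; activity measured by a two-step cyclic nucleotide phosphodiesterase procedure. Percent inhibition recorded at the single stated concentration.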

[5] = target: T2, cGMP-specific 3',5'-cyclic phosphodiesterase; experiment: Percentage inhibition of human Phosphodiesterase 5 at 20 uM (n=2-3); outline: as §2
[6] = target: T1, Phosphodiesterase 6 (Bos taurus); experiment: Percentage inhibition of bovine Phosphodiesterase 6 at 0.2 uM (n=2-3); type: protein assay; outline: as §1
[7] = target: T2, cGMP-specific 3',5'-cyclic phosphodiesterase; experiment: Percentage inhibition of human Phosphodiesterase 5 at 0.2 uM (n=2-3); outline: as §2

inhibition [1] [%]	IC50 [2] [µM]	SMILES	other results
42.5	0.034	CCC(C)c1nc2c(=O)n(Cc3ccccc3)nc(C)c2c2cc(-c3ccccc3)nn12 (centres undefined)	
		CN1CC(=O)N2[C@H](c3ccc4c(c3)OCO4)c3[nH]c4ccccc4c3C[C@@H]2C1=O	half-life [3]: > 17 h
20.4	0.45	Cc1nn(Cc2ccccc2)c(=O)c2nc(Cc3ccncc3)n3nc(-c4ccccc4)cc3c12	
	0.081	Cc1nn(Cc2ccccc2)c(=O)c2nc(-c3ccccc3)n3nc(-c4ccccc4)cc3c12	IC50 (Phosphodiesterase 6): 2.8 µM
	0.03	Cc1nn(Cc2ccccc2)c(=O)c2nc(CCCC(=O)O)n3nc(-c4ccccc4)cc3c12	IC50 (Phosphodiesterase 6): 0.11 µM
	1.1	Cc1nn(Cc2ccc(N)cc2)c(=O)c2nc(C)n3nc(-c4ccccc4)cc3c12	IC50 (Phosphodiesterase 6): 2 µM
34.6	0.039	CCC(C)c1nc2c(=O)n(Cc3ccccc3)nc(C)c2c2cc(-c3ccccn3)nn12 (centres undefined)	
		Cc1nn(Cc2ccccc2)c(=O)c2nc(C)n3nc(C(C)(C)C)cc3c12	inhibition [4]: 31%
13.6		Cc1nn(Cc2ccccc2)c(=O)c2nc(Cc3ccccc3)n3nc(-c4ccccc4)cc3c12	inhibition [4]: 22.5%
	0.32	Cc1nn(Cc2ccccc2)c(=O)c2nc(/C=C/C(=O)O)n3nc(-c4ccccc4)cc3c12	IC50 (Phosphodiesterase 6): 0.58 µM
-4.8		Cc1nn(Cc2ccccc2)c(=O)c2nc(-c3ccncc3)n3nc(-c4ccccc4)cc3c12	inhibition [4]: 69%
	0.43	Cc1nn(Cc2ccccc2)c(=O)c2nc(CCC(=O)O)n3nc(-c4ccccc4)cc3c12	IC50 (Phosphodiesterase 6): 0.59 µM
53.3	0.1	COCc1nc2c(=O)n(Cc3ccccc3)nc(C)c2c2cc(-c3ccccc3)nn12	
37.4	0.067	CCC(CC)c1nc2c(=O)n(Cc3ccccc3)nc(C)c2c2cc(-c3ccccc3)nn12	
		Cc1nn(Cc2ccccc2)c(=O)c2nc(C)n3nc(-c4ccc5c(c4)OCO5)cc3c12	IC50 (Phosphodiesterase 6): 78 µM
19.2		Cc1nn(Cc2ccccc2)c(=O)c2nc(CC3CCCCC3)n3nc(-c4ccccc4)cc3c12	inhibition [4]: 33.6%
	0.98	Cc1nn(Cc2ccccc2)c(=O)c2nc(CCc3ccccc3)n3nc(-c4ccccc4)cc3c12	IC50 (Phosphodiesterase 6): 30 µM

inhibition [1] [%]	IC50 [2] [µM]	SMILES	other results
	3.1	Cc1nn(CC2CCCCC2)c(=O)c2nc(C)n3nc(-c4ccccc4)cc3c12	IC50 (Phosphodiesterase 6): 11 µM
66.9	0.059	CCC(C)c1nc2c(=O)n(Cc3cccc(OP(=O)(O)O)c3)nc(C)c2c2cc(-c3ccccc3)nn12 (centres undefined)	
		Cc1ccccc1-c1nc2c(=O)n(Cc3ccccc3)nc(C)c2c2cc(-c3ccccc3)nn12	inhibition [4]: 55.1%
10.4		Cc1nn(Cc2ccc([N+](=O)[O-])cc2)c(=O)c2nc(C)n3nc(-c4ccccc4)cc3c12	inhibition [5]: 65.9%
11.5	0.075	Cc1cccc(-c2nc3c(=O)n(Cc4ccccc4)nc(C)c3c3cc(-c4ccccc4)nn23)c1	
		Cc1nn(Cc2ccccc2)c(=O)c2nc(C)n3nc(-c4ccc([N+](=O)[O-])cc4)cc3c12	inhibition [5]: 65.5%; inhibition [6]: 14.4%
17.7	0.18	Cc1nn(Cc2ccccc2)c(=O)c2nc(-c3cccnc3)n3nc(-c4ccccc4)cc3c12	
21.3	0.081	Cc1nn(Cc2ccccc2)c(=O)c2nc(-c3ccccn3)n3nc(-c4ccccc4)cc3c12	
45	0.35	CCOCc1nc2c(=O)n(Cc3ccccc3)nc(C)c2c2cc(-c3ccccc3)nn12	
	0.23	Cc1nn(Cc2cccc(OP(=O)(O)O)c2)c(=O)c2nc(C)n3nc(-c4ccccc4)cc3c12	inhibition [6]: 28.6%
	0.27	Cc1nn(Cc2ccccc2)c(=O)c2nc(C)n3nc(-c4ccccn4)cc3c12	IC50 (Phosphodiesterase 6): 10 µM
38.1	0.1	CSCc1nc2c(=O)n(Cc3ccccc3)nc(C)c2c2cc(-c3ccccc3)nn12	
4.2		Cc1nn(Cc2ccccc2)c(=O)c2nc(CC3CCCC3)n3nc(-c4ccccc4)cc3c12	inhibition [4]: 18.2%
25	0.16	Cc1nn(Cc2ccccc2)c(=O)c2nc(C)n3nc(-c4ccccc4)cc3c12	
		Cc1nn(-c2ccccc2)c(=O)c2nc(C)n3nc(-c4ccccc4)cc3c12	inhibition [7]: 11.9%; inhibition [6]: 3.7%
	0.09	Cc1nn(Cc2ccccc2)c(=O)c2nc(CCCCC(=O)O)n3nc(-c4ccccc4)cc3c12	IC50 (Phosphodiesterase 6): 0.063 µM
4.5	0.92	Cc1nn(Cc2ccccc2)c(=O)c2nc(C)n3nc(-c4ccc(N)cc4)cc3c12	
